The entries come from a sample that favours hits as a whole.
HUVEC inhibit – inhibitors of human endothelial cell proliferation; HUVEC proliferation, CellTiter-Glo luminescence, 72 h; hits give low values; viability, % at 10 µM (by protocol); hit rate 1.1% among 86,000;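 active means viability at or below 30%; inactive means viability above 30%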;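 further: 100% = median luminescence of DMSO-only cell control wells on each plate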
PTEN del growth – PTEN-deleted cell growth suppression. HCT116 PTEN-null viability, CellTiter-Glo, 60 h; hits give low values. viability, % at 10 µM. hit rate 1.2% among 140,000. AID 827;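 active means viability at or below a set limit, 4 SD under the median of all tested compounds, cut at about 3.7% in these data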;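 further: PTEN knockout HCT116 line with beta catenin targeted HCT116 as companion control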
Fibroblast inh – blocks proliferation of human lung fibroblasts; LL 47 human lung fibroblast viability, ATP luminescence; hits give low values; viability, % at 10 µM; hit rate 1.1% among 85,000;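 active means viability at or below 50% in the single dose screen; inactive means viability above 50%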;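 further: compound exposure lasted 72 h before the ATP readout; 100% = median luminescence of untreated cell-only wells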
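Assay system: human lung fibroblast line LL 47, low passage. Input: 1,150 fibroblasts seeded per well. Times: overnight cell rest, 72 h compound treatment at 37 °C. Evaluation: % viability of median cell-only signal. Technique: luminescent ATP detection, CellTiter-Glo. Control set: cell-only wells, no compound.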
H69AR inhibit – growth inhibitors of human H69AR lung tumor cells; H69AR lung tumor viability, ATP luminescence, 72 h; hits give low values; viability, % at 10 µM; hit rate 6% among 85,000; AID 598;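 active means viability at or below 40%; inactive means viability above 40%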;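 further: multidrug resistant small cell line overexpressing MRP-1 efflux transporter; 100% = mean luminescence of untreated control wells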
HCT116 bCat-KO – beta-catenin-lacking colon tumor cell growth suppression; HCT116 beta-catenin knockout viability, CellTiter-Glo, 60 h; hits give low values; viability, % at 10 µM; hit rate 1.5% among 140,000; AID 818;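 active means viability at or under a set limit, the compound median less 4 SD, cut at about 6% in these data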;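 further: 0% = Hyamine 1622 control at 20 µM and 100% = untreated cell control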
The depositor's hits bear a star; nt = no result shown.

SMILES	HUVEC inhibit	PTEN del growth	Fibroblast inh	H69AR inhibit	HCT116 bCat-KO
COc1ccc(OC)c(NC(=O)C2CCCN(S(=O)(=O)c3c(C)noc3C)C2)c1 (configuration not stated)	93.9	87.8	102.1	79.2	95.3
Cc1ccc(Nc2nc(N)nc(CN3CCc4ccccc4C3)n2)cc1	90.7	69.2	95.3	71.3	60.8
CC(C)(C)c1ccc(-c2nnc(SCCN3C(=O)c4ccccc4C3=O)o2)cc1	102.5	91.4	100.9	102.2	101.8
Cn1c(=O)c2c(nc(SCC(=O)NC3CCCCC3)n2C)n(C)c1=O	93.8	nt	85.2	88.6	nt
COc1ccc(-c2nnn(CC(=O)Nc3sc4c(c3C#N)CCCC4)n2)cc1	107.8	93.0	108.3	6.8*	90.7
CCN(CC)C(=O)c1sc(NC(=O)c2ccc3c(c2)OCO3)c(C#N)c1C	92.9	101.4	100.2	94.4	97.9
O=C(/C=C/c1ccc(Br)cc1)NC(=S)NNC(=O)c1ccco1	61.0	45.2	72.7	36.0*	35.9
Cc1ccc2nsnc2c1S(=O)(=O)NCCc1c(C)[nH]c2ccc(F)cc12	79.2	56.5	80.9	90.4	68.3
Cc1cc(C)nc(SCC(=O)c2ccc3c(c2)OCCO3)n1	nt	99.4	nt	nt	99.3
CN(Cc1ccccc1)C(=O)CC(c1ccccc1)c1cc(Cl)ccc1O (configuration not stated)	nt	56.7	nt	nt	66.3
Cc1nn(Cc2ccc(Cl)cc2)c(C)c1NC(=O)c1cc(-c2ccc3c(c2)OCO3)on1	49.2	83.5	104.9	81.4	91.9
OC1CN=C2CCCc3c2n(c2ccc(Cl)cc32)C1 (configuration not stated)	106.1	71.4	99.9	83.6	70.9
C=CCNc1ncnc2c1ncn2C1OC(CO)C(O)C1O (configuration not stated)	41.0	13.1	40.1*	30.9*	9.5
CCCSc1nnc(Sc2nnnn2-c2ccccc2)s1	7.6*	5.9	52.1	5.4*	8.6
CCOC(=O)c1oc2ccc(Br)cc2c1NC(=O)CN1CCN(C)CC1	68.8	4.8	81.1	51.1	4.4*
Cc1ccc2[nH]c(=O)c(CN(CC3CCCO3)C(=S)Nc3ccccc3)cc2c1 (configuration not stated)	nt	34.7	nt	nt	42.2
N#Cc1ccccc1CSc1nc(N2CCCCC2)nc(N2CCCCC2)n1	121.1	68.1	91.3	nt	78.6
Cc1nc(N2CCN(C)CC2)c2c(C)c(C(=O)Nc3ccc(C)c(F)c3)sc2n1	3.7*	9.6	43.5*	49.1	10.8
O=c1cc(N2CCC(Cc3ccccc3)CC2)[nH]c(=O)n1C1CCCCC1	72.1	77.3	86.8	27.1*	88.0
O=C(NNC(=O)c1ccc(SCC2CCCO2)c([N+](=O)[O-])c1)c1ccc(Cl)c([N+](=O)[O-])c1 (configuration not stated)	64.3	81.9	63.0	6.1*	76.5
CCOC(=O)c1[nH]c(C)c(C(=O)Nc2ccc(Cl)cc2)c1C	100.9	94.2	102.5	91.2	90.1
CCCNC(=O)COC(=O)c1[nH]c(C)c(C(=O)OCC)c1C	100.7	93.4	99.6	94.6	77.3
CCN1C(=O)/C(=C/c2ccc(C)s2)NC1=S	96.7	98.8	101.9	4.1*	83.0
COc1ccc(CNc2nc3c(c(C(F)(F)F)n2)CCCCC3)cc1	110.3	53.8	102.7	91.3	32.6
COC(=O)c1cc2c(C)[nH]c(C)c2cc(C(=O)OC)c1=O	nt	95.5	nt	nt	98.1
SMILES	HUVEC inhibit	PTEN del growth	Fibroblast inh	H69AR inhibit	HCT116 bCat-KO
COC(=O)c1c(NC(=O)CN2C(=O)NC3(CCc4ccccc4C3)C2=O)sc2c1CCCCC2 (configuration not stated)	nt	90.5	nt	nt	82.5
COc1ccc(NS(=O)(=O)c2c(C)cc(C)cc2C)cc1	91.0	80.6	100.6	16.1*	73.7
CCOc1ccccc1C(=O)N1CCC(n2nnc3cc(C(F)(F)F)ccc32)CC1	79.8	80.8	97.7	38.9*	77.1
CCOC(=O)C1=C(C(F)(F)F)Nc2ncnn2C1c1cc(OC)ccc1OC (configuration not stated)	nt	93.4	nt	nt	85.9
CCOC(=O)c1nnn(-c2nonc2N)c1-c1ccc(OC)cc1	88.5	96.5	97.5	102.9	99.9
CC(C)(C=O)C1=CC(=O)c2ccccc2C1=O	nt	1.7*	nt	nt	1.3*
CCN1/C(=C/c2ccc3cccc(C)c3[n+]2CC)Sc2ccccc21	nt	2.0*	nt	nt	1.7*
Cc1cc2ncn(/N=C/c3cc(Br)ccc3O)c2cc1C	94.1	89.3	100.0	31.1*	83.5
COc1ccc(Nc2nc(N3CCCCC3)c3ccccc3n2)cc1	nt	10.3	nt	nt	10.4
COc1cc(C(=O)N2CCN(c3ccc(C)cc3C)CC2)cc(OC)c1OC	60.9	17.9	62.2	19.1*	16.4
Cc1ccc(C(=O)N2CCN(c3ncnc4c3cnn4-c3ccccc3)CC2)cc1	84.4	nt	99.2	21.3*	nt
CCOc1cc(C(=O)Nc2ccc(NC(C)=O)cc2)ccc1OCC(=O)N1CCCCC1	nt	94.5	nt	nt	94.6
COc1ccc(S(=O)(=O)Cc2ccc(C(=O)N3CCN(c4cccc(C)c4)C(C)C3)o2)cc1 (configuration not stated)	49.7	21.3	55.8	25.2*	23.1
Cc1ccc(Cc2cnc(NC(=O)c3cccs3)s2)cc1	55.8	27.8	78.0	16.7*	37.2
CCn1c2ccccc2c2cc(C3C(C#N)=C(N)Oc4n[nH]c(COC)c43)ccc21 (configuration not stated)	5.6*	6.1	54.2	83.0	2.3*
COc1cccc(C(=O)/C=C/c2ccc(N3CCCCC3)c([N+](=O)[O-])c2)c1	nt	2.9*	nt	nt	3.1*
Cn1c(CCN2CCCCC2)nc2cc(NS(=O)(=O)c3ccc(Cl)cc3)ccc21	104.1	16.5	100.0	9.8*	12.7
CCCCC(=O)NC(c1cccc([N+](=O)[O-])c1)c1c(OC(C)=O)ccc2ccccc12 (configuration not stated)	79.6	55.9	89.0	4.6*	61.4
CC(=O)n1cc(/C=N/NC(=O)c2sc(C)nc2C)c2ccccc21	83.8	48.3	88.9	22.0*	44.6
CCOc1ccc(NC(=O)CN2CCN(CC(=O)Nc3ccc(F)cc3)CC2)cc1	97.6	94.8	89.2	30.3*	93.1
COc1cc(CNC2CCCC2)cc(Cl)c1OCc1ccccc1F	nt	1.1*	nt	nt	1.1*
CCOC(=O)c1cnc(-n2nc(C)cc2C)nc1Nc1ccc(C)cc1	nt	70.8	nt	nt	58.2
COc1ccc(OC)c(N(CC(=O)Nc2ccc3c(c2)OCCO3)S(C)(=O)=O)c1	93.0	101.9	89.3	84.9	108.6
COc1cc(/C=C/C(=O)NCCn2c(C)cc3ccccc32)cc(OC)c1OC	nt	72.6	nt	nt	91.8
O=[N+]([O-])c1cc(/C=N/Nc2nc3ccccc3[nH]2)c(O)cc1O	nt	6.1	nt	nt	5.2*
Cc1ccc(-n2nc(C)c(NS(=O)(=O)c3ccccc3)c2C)cc1C	104.1	103.8	100.1	81.1	96.5
